Laboratory results taken from ChEMBL document CHEMBL1131235, “(R)-(+)-2-[[[3-(Morpholinomethyl)-2H-chromen-8-yl]oxy]methyl] morpholine methanesulfonate: a new selective rat 5-hydroxytryptamine1B receptor antagonist” (J Med Chem, 1998).
Where “and” joins values, the source holds several entries; their conditions need not be identical. Equal values may be shown once.

Experiments:
[1] = Effect on 5-HTP turnover in Frontal cortex of rat brain, expressed as percent of control; type: functional
Procedure, shortened: (§1)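 Rats received compound 20 mg/kg sc or saline 30 min before NSD 1015 (3-hydroxybenzylhydrazine dihydrochloride), 100 mg/kg sc. They were killed 30 min later. Hypothalamus, hippocampus, frontal cortex and striatum were dissected, frozen on dry ice and stored at -70 °C. 5-HTP, 5-HT and 5-HIAA were measured by HPLC and expressed as % of saline control.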

Rattus norvegicus [2] = species on record: Rattus norvegicus; experiment: Effect on 5-HTP turnover in Striatum of rat brain, expressed as percent of control; type: functional; procedure, shortened: as §1
[3] = Effect on 5-HIAA/5-HT turnover in Frontal cortex of rat brain, expressed as percent of control; type: functional; procedure, shortened: as §1
[4] = Potentiation of K+ stimulated release of [3H]5-HT from brain slices at a concentration of 100 nM. (activity expressed as ratio of S2 (second stimulation)/S1(first stimulation)); type: functional, Rattus norvegicus
Procedure, shortened: (§2)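 Rat occipital cortex slices (0.3 × 0.3 mm) preloaded with [3H]-5-HT, superfused at 0.4 mL/min with oxygenated Krebs-Henseleit pH 7.4 containing 2.5 μM citalopram. Two 4-min 25 mM KCl pulses at 62 and 98 min, compound present for 72 min spanning S2. Fractional release counted by liquid scintillation. S2/S1 ratio reported, also as % of control; n=3–8.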

[5] = Antagonism of the induced potentiation of K+ stimulated [3H]5-HT release from brain slices with 5-HT (1000 nM) at a concentration of 1000 nM.; type: functional, Rattus norvegicus
Procedure, shortened: (§3)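 Rat occipital cortex slices (0.3 × 0.3 mm) were preloaded with [3H]-5-HT and superfused at 0.4 mL/min with oxygenated Krebs-Henseleit buffer, pH 7.4, containing 2.5 μM citalopram. After a 50 min wash, 4-min fractions were collected. 25 mM KCl was applied for 4 min at 62 min and again at 98 min. Test compound and 5-HT were given together in the same solution for 72 min. Fraction and slice radioactivity were counted by liquid scintillation. S2/S1 was expressed as % of control; Dunnett's t-test after ANOVA.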

Rattus norvegicus [6] = species on record: Rattus norvegicus; experiment: Effect on 5-HIAA/5-HT turnover in Hippocampus of rat brain, expressed as percent of control; type: functional; procedure, shortened: as §1
[7] = Antagonism of the induced potentiation of K+ stimulated [3H]5-HT release from brain slices with 5-HT (1000 nM) at a concentration of 1000nM, expressed as percent of control; type: functional, Rattus norvegicus; parameters: scale not given: the % may be the effect or the level left
Procedure, shortened: (§4)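 Superfused rat occipital cortex slices (0.3 × 0.3 mm) preloaded with [3H]-5-HT; Krebs-Henseleit pH 7.4 with 2.5 μM citalopram, 0.4 mL/min. Two 4-min 25 mM KCl pulses (62 and 98 min). Compound and 5-HT were given in the same solution. Fractions and slices were counted by scintillation. S2/S1 is expressed as % of control.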

[8] = Potentiation of K+ stimulated release of [3H]5-HT from brain slices at a concentration of 1000 nM. (activity expressed as ratio of S2 (second stimulation)/S1(first stimulation)); type: functional, Rattus norvegicus; procedure, shortened: as §2
Rattus norvegicus [9] = species on record: Rattus norvegicus; experiment: Percent control of the stimulation ratio S2 (second stimulation)/S1(first stimulation) at a concentration of 1000 nM. (p<0.05); type: functional
Rattus norvegicus [10] = experiment: Effect on the wet dog shake response(WDS) in rats after 10 determinations at a dose of 3 mg/kg, sc pretreated with saline; type: functional; settings: route subcutaneous
Procedure, shortened: (§5)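 Rats were pretreated with pCPA 200 mg/kg ip or saline at 72 and 48 h before compound, 3 mg/kg sc. Wet dog shakes (whole-body and head shakes) were counted from 5 to 65 min after injection. Groups of 8-10 rats were compared with saline-treated rats (n = 30), Dunnett's t-test after ANOVA.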

[11] = Antagonism of the induced potentiation of K+ stimulated [3H]-5-HT release from brain slices with 5-HT (100 nM) at a concentration of 1000 nM, expressed as percent of control; type: functional, Rattus norvegicus; parameters: scale not given: the % may be the effect or the level left; procedure, shortened: as §4
Rattus norvegicus [12] = species on record: Rattus norvegicus; experiment: Percent control of the stimulation ratio S2 (second stimulation)/S1(first stimulation) at a concentration of 100 nM. (P<0.05); type: functional
Rattus norvegicus [13] = species on record: Rattus norvegicus; experiment: Effect on 5-HTP turnover in Hippocampus of rat brain, expressed as percent of control; type: functional; procedure, shortened: as §1
[14] = Antagonism of the induced potentiation of K+ stimulated [3H]5-HT release from brain slices with 5-HT (100 nM) at a concentration of 1000 nM.; type: functional, Rattus norvegicus; procedure, shortened: as §3
[15] = Potentiation of K+ stimulated release of [3H]5-HT from brain slices at a concentration of 0 nM. (activity expressed as ratio of S2 (second stimulation)/S1(first stimulation)); type: functional, Rattus norvegicus
Rattus norvegicus [16] = species on record: Rattus norvegicus; experiment: Effect on 5-HIAA/5-HT turnover in Striatum of rat brain, expressed as percent of control; type: functional; procedure, shortened: as §1
[17] = biological target: 5-hydroxytryptamine receptor 7 (Rattus norvegicus, UniProt P32305); experiment: Binding affinity against 5-hydroxytryptamine 7 receptor using from CHO cell membranes [3H]5-HT as the radioligand.
Procedure, shortened: (§6)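 Binding by the Johansson et al. method. 5-HT2A used [3H]ketanserin and 5-HT2C used [3H]mesulergine, both on rat cortex. 5-HT6 and 5-HT7 used [3H]-5-HT on CHO cell membranes expressing the rat receptors.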

Rattus norvegicus [18] = species on record: Rattus norvegicus; experiment: Effect on 5-HIAA/5-HT turnover in Hyphalamus of rat brain, expressed as percent of control; type: functional; procedure, shortened: as §1
[19] = biological target: Muscarinic acetylcholine receptor M3 (Rattus norvegicus, UniProt P08483); experiment: Binding affinity against Muscarinic acetylcholine receptor using [3H]QNB as the radioligand.
Rattus norvegicus [20] = experiment: Effect on the wet dog shake response(WDS) in rats after 9 determinations at a dose of 3mg/kg, sc pretreated with 200 mg/kg ip of pCPA.; type: functional; settings: route subcutaneous; procedure, shortened: as §5
[21] = biological target: 5-hydroxytryptamine receptor 6 (Rattus norvegicus, UniProt P31388); experiment: Binding affinity against 5-hydroxytryptamine 6 receptor from CHO cell membranes using [3H]5-HT as the radioligand.; procedure, shortened: as §6
[22] = Potentiation of K+ stimulated release of [3H]-5-HT from brain slices at a concentration of 10 nM. (activity expressed as ratio of S2 (second stimulation)/S1(first stimulation)); type: functional, Rattus norvegicus; procedure, shortened: as §2
Rattus norvegicus [23] = species on record: Rattus norvegicus; experiment: Effect on 5-HTP turnover in hypothalamus of rat brain, expressed as percent of control; type: functional; procedure, shortened: as §1

Sequence of Muscarinic acetylcholine receptor M3 (P08483 whole entry): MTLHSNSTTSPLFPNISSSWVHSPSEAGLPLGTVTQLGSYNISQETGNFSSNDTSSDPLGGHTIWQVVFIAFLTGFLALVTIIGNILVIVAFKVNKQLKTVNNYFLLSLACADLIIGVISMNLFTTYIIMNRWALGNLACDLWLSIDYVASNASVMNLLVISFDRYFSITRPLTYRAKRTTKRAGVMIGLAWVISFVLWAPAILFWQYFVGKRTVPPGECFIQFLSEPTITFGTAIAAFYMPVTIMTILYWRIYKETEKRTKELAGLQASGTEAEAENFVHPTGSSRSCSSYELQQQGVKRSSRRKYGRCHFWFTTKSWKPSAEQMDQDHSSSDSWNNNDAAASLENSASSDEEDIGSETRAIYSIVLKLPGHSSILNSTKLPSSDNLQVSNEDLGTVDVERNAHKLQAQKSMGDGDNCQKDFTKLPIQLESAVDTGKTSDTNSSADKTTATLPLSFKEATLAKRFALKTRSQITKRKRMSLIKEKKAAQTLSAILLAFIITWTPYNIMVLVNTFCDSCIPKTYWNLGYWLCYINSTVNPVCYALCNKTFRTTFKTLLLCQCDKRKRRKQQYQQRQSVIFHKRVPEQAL
Sequence of 5-hydroxytryptamine receptor 6 (P31388 whole entry): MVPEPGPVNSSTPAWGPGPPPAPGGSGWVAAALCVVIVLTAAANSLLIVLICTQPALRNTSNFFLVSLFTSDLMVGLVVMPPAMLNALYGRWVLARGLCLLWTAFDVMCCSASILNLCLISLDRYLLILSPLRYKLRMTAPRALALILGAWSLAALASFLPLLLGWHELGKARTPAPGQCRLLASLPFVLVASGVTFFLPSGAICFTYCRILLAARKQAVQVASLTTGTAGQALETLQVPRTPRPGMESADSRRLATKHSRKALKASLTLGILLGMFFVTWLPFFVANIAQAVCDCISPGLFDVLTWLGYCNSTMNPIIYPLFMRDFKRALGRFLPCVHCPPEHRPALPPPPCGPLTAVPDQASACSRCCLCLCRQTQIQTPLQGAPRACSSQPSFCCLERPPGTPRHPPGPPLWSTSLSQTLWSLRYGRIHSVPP
Sequence of 5-hydroxytryptamine receptor 7 (P32305 whole entry): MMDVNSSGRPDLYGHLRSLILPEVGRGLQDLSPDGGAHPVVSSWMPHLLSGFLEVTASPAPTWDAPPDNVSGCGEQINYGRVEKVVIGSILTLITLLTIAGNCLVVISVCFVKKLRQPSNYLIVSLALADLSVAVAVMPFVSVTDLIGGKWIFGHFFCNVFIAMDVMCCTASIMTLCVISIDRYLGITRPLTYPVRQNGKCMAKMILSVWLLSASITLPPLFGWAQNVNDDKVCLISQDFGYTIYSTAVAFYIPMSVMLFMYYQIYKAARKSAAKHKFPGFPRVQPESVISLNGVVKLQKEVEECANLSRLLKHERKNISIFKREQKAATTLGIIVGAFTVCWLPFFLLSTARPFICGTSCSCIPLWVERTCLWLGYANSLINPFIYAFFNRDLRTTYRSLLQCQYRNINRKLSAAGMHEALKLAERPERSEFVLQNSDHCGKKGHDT

**Q.** Which Activity [1] does the source give for `C1=C(CN2CCOCC2)COc2c1cccc2OC[C@H]1CNCCO1.CS(=O)(=O)O` here?
**A.** The Activity was 142%.

**Q.** What about the Activity (Rattus norvegicus [2]) of the same molecule?
**A.** The Activity was 142%.

**Q.** And the Activity [3]?
**A.** The Activity was 161%.

**Q.** What about the Potentiation [4] of the same molecule?
**A.** The Potentiation was 1.23.

**Q.** And the Ratio of stimulation [5]?
**A.** Its Ratio of stimulation is 1.12 and 0.8.

**Q.** What about the Activity (Rattus norvegicus [6]) of the same molecule?
**A.** Its Activity is 142%.

**Q.** And the Activity [7]?
**A.** The Activity was 149% and 107%.

**Q.** What about the Potentiation [8] of the same molecule?
**A.** The Potentiation was 1.44.

**Q.** And the Control (Rattus norvegicus [9])?
**A.** The Control was 153%.

**Q.** And the “No. of WDS/60 min” value (Rattus norvegicus [10])?
**A.** The value was 17.

**Q.** And the Activity [11]?
**A.** Its Activity is 149% and 161%.

**Q.** And the Control (Rattus norvegicus [12])?
**A.** Its Control is 131%.

**Q.** And the Activity (Rattus norvegicus [13])?
**A.** Its Activity is 148%.

**Q.** What about the Ratio of stimulation [14] of the same molecule?
**A.** The Ratio of stimulation was 1.28 and 1.39.

**Q.** And the Potentiation [15]?
**A.** The Potentiation was 0.99.

**Q.** And the Activity (Rattus norvegicus [16])?
**A.** The Activity was 145%.

**Q.** And the Ki [17]?
**A.** Its Ki is greater than 3 µM.

**Q.** What about the Activity (Rattus norvegicus [18]) of the same molecule?
**A.** Its Activity is 166%.

**Q.** What about the Ki [19] of the same molecule?
**A.** The Ki was greater than 1 µM.

**Q.** And the “No. of WDS/60 min” value (Rattus norvegicus [20])?
**A.** Its value is 9.2.

**Q.** What about the Ki [21] of the same molecule?
**A.** Its Ki is greater than 3 µM.

**Q.** What about the Potentiation [22] of the same molecule?
**A.** Its Potentiation is 1.11.

**Q.** What about the Activity (Rattus norvegicus [23]) of the same molecule?
**A.** Its Activity is 140%.
